From ChEMBL document CHEMBL1140685, “Synthesis and antitrichinellosis activity of some bis(benzimidazol-2-yl)amines” (2007)

Columns and labels:
Type in all cases: functional
Trichinella spiralis [1] = assay: Antitrichinellosis activity against Trichinella spiralis larvae at 100 ug/ml after 48 hrs by Campbell's method
Summary of the method: (§1)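 Encapsulated T. spiralis larvae were held at 150 per 1 ml physiological solution with compound dissolved in DMSO–water. Incubation was at 37 °C in a humid thermostatted chamber. Larval vitality was scored by stereomicroscope at 24 and 48 h after treatment.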

Trichinella spiralis [2] = assay: Antitrichinellosis activity against Trichinella spiralis larvae at 50 ug/ml after 24 hrs by Campbell's method; summary of the method: as §1
Trichinella spiralis [3] = assay: Antitrichinellosis activity against Trichinella spiralis larvae at 50 ug/ml after 48 hrs by Campbell's method; summary of the method: as §1
Trichinella spiralis [4] = assay: Antitrichinellosis activity against Trichinella spiralis larvae at 100 ug/ml after 24 hrs by Campbell's method; summary of the method: as §1
Trichinella spiralis [5] = assay: Antitrichinellosis activity against Trichinella spiralis larvae at 200 ug/ml after 24 hrs by Campbell's method; summary of the method: as §1
Trichinella spiralis [6] = assay: Antitrichinellosis activity against Trichinella spiralis larvae at 200 ug/ml after 48 hrs by Campbell's method; summary of the method: as §1
Trichinella spiralis [7] = assay: Antitrichinellosis activity against Trichinella spiralis intestinal phase larvae in mouse at 50 mg/kg, po after 3 days
Summary of the method: (§2)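 White immature mice each infected with 150 Trichinella larvae, five mice per group. Oral dosing by thin metallic probe into the oesophagus as DMSO solution, once daily for 3 days starting on day 3 after infection. Controls were untreated mice and mice given albendazole at 100 mg/kg. Read-out was microscopic examination of small-intestine contents after autopsy for larvae.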

Trichinella spiralis [8] = assay: Antitrichinellosis activity against Trichinella spiralis intestinal phase larvae in mouse at 100 mg/kg, po after 3 days; summary of the method: as §2

| Compound | Efficacy (Trichinella spiralis [1]) [%] | Efficacy (Trichinella spiralis [2]) [%] | Efficacy (Trichinella spiralis [3]) [%] | Efficacy (Trichinella spiralis [4]) [%] | Efficacy (Trichinella spiralis [5]) [%] | Efficacy (Trichinella spiralis [6]) [%] | Efficacy (Trichinella spiralis [7]) [%] | Efficacy (Trichinella spiralis [8]) [%] |
| --- | --- | --- | --- | --- | --- | --- | --- | --- |
| Cn1c(Nc2nc3ccccc3[nH]2)nc2ccccc21 | 28.3 | 9.1 | 17.2 | 13.5 | 30.2 | 58.3 | – | – |
| CCn1c(Nc2nc3ccccc3[nH]2)nc2ccccc21 | 38.6 | 15.7 | 25.3 | 20 | 38.2 | 65 | – | – |
| CCCn1c(Nc2nc3ccccc3[nH]2)nc2ccccc21 | 34.5 | 12 | 20 | 17.6 | 67.7 | 78 | – | – |
| CCn1c(Nc2nc3ccccc3n2C)nc2ccccc21 | 73 | 35.3 | 65.3 | 65.7 | 76.3 | 84 | – | – |
| CCn1c(Nc2nc3ccccc3n2CC)nc2ccccc21 | 97.5 | 45.8 | 66.3 | 92 | 94 | 98 | 100 | 100 |
| CCCn1c(Nc2nc3ccccc3n2CC)nc2ccccc21 | 92.1 | 42 | 46 | 84 | 96 | 100 | 100 | 100 |
| Cn1c(Nc2nc3ccccc3n2C)nc2ccccc21 | 18.3 | 8.8 | 14 | 17.3 | 45.7 | 67.9 | – | – |
| CCCn1c(Nc2nc3ccccc3n2C)nc2ccccc21 | 80 | 33.3 | 43.4 | 73.8 | 80 | 88.4 | – | – |
| CCCn1c(Nc2nc3ccccc3n2CCC)nc2ccccc21 | 95.3 | 45.9 | 58.6 | 81.2 | 100 | 100 | 100 | 100 |
| CCCSc1ccc2[nH]c(NC(=O)OC)nc2c1 [ALBENDAZOLE] | 15.1 | 10.6 | 14.8 | 10.7 | 13.3 | 17.4 | – | 100 |
